The values below come from ChEMBL document CHEMBL1149457, “Effects of amino acid chirality and the chemical linker on the cell permeation characteristics of cyclic prodrugs of opioid peptides” (J Med Chem, 2006).

Holding throughout (assay type): ADME, cell-based
What all share (conditions): human

Series [1] concerns Caco-2. The series is described as follows: Ratio of permeability from basolateral to apical over apical to basolateral side of the Caco-2 cell membrane in presence of 10 uM GF 120918. Put shortly: (§1)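 Caco-2 monolayers (passages 30-39) were grown 21-28 days on polyester Transwell membranes, with batch integrity checked by [14C]-mannitol flux. Bidirectional transport (n = 3) was run at 37 °C with shaking, using peptide at 20 µM final in HBSS pH 7.4 with 0.4% DMSO and inhibitor in HBSS. Sampling continued up to 160 min, with LC-MS-MS quantitation. Papp BL-to-AP/AP-to-BL ratio.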
On the technique in general: Caco-2 monolayers are a common model of the intestinal barrier.

The subject of series [2] is Caco-2. Description: Ratio of permeability from basolateral to apical over apical to basolateral side of the Caco-2 cell membrane in presence of 50 uM MK 571. The gist of the method:
as §1

Series [3] concerns Caco-2. The series is described as follows: Ratio of permeability from basolateral to apical over apical to basolateral side of the Caco-2 cell membrane in presence of 20 uM cyclosporin A. Put shortly: as §1
The test system of series [4] is Caco-2. Description: Ratio of permeability from basolateral to apical over apical to basolateral side of the Caco-2 cell membrane in presence of 2 uM GF 120918. Put shortly:
as §1

The structures appear in SMILES notation.

For the compound `CC(=O)N[C@@H](Cc1ccc(O)cc1)C(=O)N[C@H](C)C(=O)NCC(=O)N[C@@H](Cc1ccccc1)C(=O)N[C@@H](CC(C)C)C(N)=O`, the Ratio in the series on Caco-2 [1] was 1.1; with Caco-2 [2], 1.1; in the series on Caco-2 [3], 2.4.

Regarding `CC(C)C[C@@H]1NC(=O)[C@H](Cc2ccccc2)NC(=O)CNC(=O)[C@@H](C)NC(=O)[C@H](Cc2ccc(O)cc2)NC(=O)/C=C\c2ccccc2OCOC1=O`, the Ratio in the series with Caco-2 [4] was determined as 5; in the series on Caco-2 [1], 2.3; in the series on Caco-2 [2], 2.8; in the series on Caco-2 [3], 14.

Turning to `CC(C)C[C@H]1NC(=O)[C@H](Cc2ccccc2)NC(=O)CNC(=O)[C@H](C)NC(=O)[C@H](Cc2ccc(O)cc2)NC(=O)/C=C\c2ccccc2OCOC1=O`, the Ratio in the series on Caco-2 [4] came to 5.4; with Caco-2 [1], 2.1; in the series on Caco-2 [3], 6.1.

`CC(=O)N[C@@H](Cc1ccc(O)cc1)C(=O)N[C@@H](C)C(=O)NCC(=O)N[C@@H](Cc1ccccc1)C(=O)N[C@H](CC(C)C)C(N)=O`: the Ratio with Caco-2 [1] is reported as 1; with Caco-2 [2] it was 3.8; in the series on Caco-2 [3] it was 1.2.

As to `CC(C)C[C@H]1NC(=O)[C@H](Cc2ccccc2)NC(=O)CNC(=O)[C@@H](C)NC(=O)[C@H](Cc2ccc(O)cc2)NC(=O)/C=C\c2ccccc2OCOC1=O`, the results for the Ratio with Caco-2 [4], in the series with Caco-2 [1] and in the series on Caco-2 [2] were 13, 2.8 and 4.9, respectively.

For `CC(C)C[C@@H]1NC(=O)[C@H](Cc2ccccc2)NC(=O)CNC(=O)[C@H](C)NC(=O)[C@H](Cc2ccc(O)cc2)NC(=O)/C=C\c2ccccc2OCOC1=O`, the Ratio turned out to be 1.9 in the series with Caco-2 [1] and 12 in the series with Caco-2 [3].
